Experimental data published in ChEMBL document CHEMBL1134844 (J Med Chem, 2001).

How the values were obtained:
[1] = target: 5-hydroxytryptamine receptor 1D (Homo sapiens, UniProt P28221); experiment: Binding affinity in CHO-K1 cells transfected with human 5-hydroxytryptamine 1D receptor; format: cell-based
How it was run: (§1)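 Competition binding on CHO-K1 cells stably transfected with human recombinant 5HT1D, 5HT1F or 5HT1A receptors; reported as pIC50, means of duplicates.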

Oryctolagus cuniculus [2] = organism: Oryctolagus cuniculus; experiment: (§2) Relative binding affinity in rabbit saphenous vein functional assay compared to 5-HT; conditions: read-out: pA2 (converted)
[3] = target: 5-hydroxytryptamine receptor 1B (Homo sapiens, UniProt P28222); experiment: Binding affinity in CHO-K1 cells transfected with human recombinant 5-hydroxytryptamine 1B receptor; format: cell-based
Oryctolagus cuniculus [4] = organism: Oryctolagus cuniculus; experiment: as §2
Cavia porcellus [5] = organism: Cavia porcellus; experiment: Ability to inhibit [125I]- albumin extravasation into dura following electrical stimulation of trigeminal ganglion of Guinea pig; format: functional
How it was run: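 Pentobarbitone-anaesthetised (50 mg/kg ip), ventilated guinea pigs kept at 37 °C; single jugular iv bolus of 0.01, 0.03 or 0.1 µg/kg or saline vehicle. 5 min later, [125I]BSA 50 µCi/kg iv. After another 5 min, one trigeminal ganglion was stimulated for 5 min (5 pulses/s, 5 ms, 1.2 mA). Dura gamma-counted as cpm/mg wet weight; stimulated/unstimulated ratio, mean ± SEM; vehicle controls run daily.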

Oryctolagus cuniculus [6] = organism: Oryctolagus cuniculus; experiment: Binding affinity towards rabbit saphenous vein value in parenthesis represents intrinsic activity for RbSv;(1 for 5-HT); format: functional
Oryctolagus cuniculus [7] = organism: Oryctolagus cuniculus; conditions: Saphenous vein
[8] = Oral bioavailability in human; format: ADME, organism-based; conditions: in vivo
[9] = Oral bioavailability in rat; format: ADME, organism-based; conditions: in vivo
[10] = target: T1, 5-hydroxytryptamine receptor 1A (Homo sapiens, UniProt P08908); experiment: binding affinity towards human recombinant 5-hydroxytryptamine 1A receptor; how it was run: as §1
T1 sequence (P08908 whole entry): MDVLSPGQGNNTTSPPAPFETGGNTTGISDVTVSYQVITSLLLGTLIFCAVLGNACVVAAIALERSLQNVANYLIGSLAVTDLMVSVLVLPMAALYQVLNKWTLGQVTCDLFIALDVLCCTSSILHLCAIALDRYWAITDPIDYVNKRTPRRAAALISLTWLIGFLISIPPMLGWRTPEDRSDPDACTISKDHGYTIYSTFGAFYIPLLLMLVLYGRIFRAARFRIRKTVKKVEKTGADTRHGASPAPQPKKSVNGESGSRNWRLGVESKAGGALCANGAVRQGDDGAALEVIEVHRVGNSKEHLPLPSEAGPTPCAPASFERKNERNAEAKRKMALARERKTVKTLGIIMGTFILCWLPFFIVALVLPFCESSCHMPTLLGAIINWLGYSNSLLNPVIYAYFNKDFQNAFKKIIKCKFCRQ

[11] = Plasma clearance in rat; format: ADME, organism-based
[12] = Beta phase half life was determined in rat; format: ADME, organism-based; conditions: in vivo
Cavia porcellus [13] = organism: Cavia porcellus; experiment: Ability to inhibit [125I]- albumin extravasation into dura following electrical stimulation of trigeminal ganglion; format: functional
How it was run: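 Anesthetized guinea pigs (pentobarbitone 50 mg/kg ip, 37 °C, ventilated) got a single iv jugular bolus (0.01, 0.03 or 0.1 µg/kg; vehicle 0.9% saline). 5 min later 50 µCi/kg [125I]BSA iv; after another 5 min, unilateral trigeminal ganglion stimulation for 5 min (5 pulses/s, 5 ms, 1.2 mA). Dural cpm/mg wet weight was expressed as stimulated/unstimulated ratio, mean ± SEM.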

[14] = target: T2, 5-hydroxytryptamine receptor 1F (Homo sapiens, UniProt P30939); experiment: Binding affinity towards human recombinant 5-hydroxytryptamine 1F receptor; how it was run: as §1
T2 sequence (P30939 whole entry): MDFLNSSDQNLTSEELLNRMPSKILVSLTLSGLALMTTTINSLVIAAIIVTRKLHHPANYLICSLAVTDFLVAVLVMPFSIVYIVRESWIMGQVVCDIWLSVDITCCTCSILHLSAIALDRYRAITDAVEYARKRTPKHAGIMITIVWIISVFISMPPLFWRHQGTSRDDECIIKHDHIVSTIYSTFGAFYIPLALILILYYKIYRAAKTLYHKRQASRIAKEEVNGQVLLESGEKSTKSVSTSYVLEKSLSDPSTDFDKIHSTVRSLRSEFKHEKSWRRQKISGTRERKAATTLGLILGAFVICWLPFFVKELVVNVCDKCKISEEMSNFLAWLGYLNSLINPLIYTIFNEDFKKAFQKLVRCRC

[15] = Volume distribution in rat; format: ADME, organism-based; conditions: in vivo

Sequence of 5-hydroxytryptamine receptor 1D (P28221 whole entry): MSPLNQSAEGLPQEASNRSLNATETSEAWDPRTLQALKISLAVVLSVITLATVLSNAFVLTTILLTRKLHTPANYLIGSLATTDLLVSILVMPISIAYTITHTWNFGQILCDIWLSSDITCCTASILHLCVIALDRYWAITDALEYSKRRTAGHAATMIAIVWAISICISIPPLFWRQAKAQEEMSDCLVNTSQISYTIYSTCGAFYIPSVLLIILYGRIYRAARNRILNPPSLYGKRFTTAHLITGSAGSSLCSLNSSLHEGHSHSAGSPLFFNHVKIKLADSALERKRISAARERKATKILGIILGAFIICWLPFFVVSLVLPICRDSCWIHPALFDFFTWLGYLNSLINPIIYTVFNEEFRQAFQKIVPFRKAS
Sequence of 5-hydroxytryptamine receptor 1B (P28222 whole entry): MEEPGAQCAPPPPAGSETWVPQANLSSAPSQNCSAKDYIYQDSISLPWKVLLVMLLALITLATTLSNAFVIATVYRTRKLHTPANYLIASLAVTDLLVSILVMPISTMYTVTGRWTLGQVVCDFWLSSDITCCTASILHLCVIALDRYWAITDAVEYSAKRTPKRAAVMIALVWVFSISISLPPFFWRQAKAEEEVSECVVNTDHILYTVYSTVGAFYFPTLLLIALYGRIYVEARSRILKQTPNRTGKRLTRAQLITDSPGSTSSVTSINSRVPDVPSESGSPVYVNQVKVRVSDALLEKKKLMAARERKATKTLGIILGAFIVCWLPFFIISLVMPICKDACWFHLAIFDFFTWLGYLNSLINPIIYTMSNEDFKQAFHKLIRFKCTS

Row | Compound | IC50 [1] [nM] | Kb (Oryctolagus cuniculus [2]) [nM] | IC50 [3] [nM] | pA50 (Oryctolagus cuniculus [4]) | other results
1 | CN(C)[C@H]1C[C@H](c2c[nH]c3ccc(CN4C(=O)CNC4=O)cc32)C1 | 2450 | 9330 | 6310 |  | 
2 | CN(C)[C@H]1C[C@H](c2c[nH]c3ccc(CN4C(=O)NC(C)(C)C4=O)cc32)C1 | 3090 | 589 | 3800 |  | 
3 | N[C@H]1C[C@H](c2c[nH]c3ccc(Oc4ccccc4)cc32)C1 | 14.5 |  | 9.55 | < 6.5 | 
4 | CN(C)[C@H]1C[C@H](c2c[nH]c3ccc(CC4COC(=O)N4)cc32)C1 (stereo in doubt; 35) [listing 1 of 2 here] |  |  |  | 5.15 | 
5 | CN(C)[C@H]1C[C@H](c2c[nH]c3ccc(C(N)=O)cc32)C1 | 14.8 |  | 44.7 | 6.25 | 
6 | CN(C)[C@H]1C[C@H](c2c[nH]c3ccc(CC4COC(=O)N4)cc32)C1 (stereo in doubt; 1) [listing 1 of 2 here] |  |  |  | 5.72 | 
7 | CN1C(=O)OCC1Cc1ccc2[nH]cc([C@H]3C[C@H](N(C)C)C3)c2c1 (stereo in doubt; 34) [listing 1 of 2 here] |  |  |  | 4.85 | 
8 | CN[C@H]1C[C@H](c2c[nH]c3ccc(CC4COC(=O)N4)cc32)C1 (stereo partly specified) | 7.08 |  | 32.4 | 6.18 | 
9 | N[C@H]1C[C@H](c2c[nH]c3ccc(CC4COC(=O)N4)cc32)C1 (stereo in doubt; 23) [listing 1 of 2 here] |  |  |  | 6.42 | 
10 | CN1C(=O)OCC1Cc1ccc2[nH]cc([C@H]3C[C@H](N(C)C)C3)c2c1 (stereo in doubt; 30) [listing 1 of 2 here] |  |  |  | 5.21 | 
11 | CN(C)[C@H]1C[C@H](Cc2c[nH]c3ccc(C[C@H]4COC(=O)N4)cc23)C1 | 28.8 | 1860 | 141 |  | 
12 | CN1C(=O)OCC1Cc1ccc2[nH]cc([C@H]3C[C@H](N(C)C)C3)c2c1 (stereo in doubt; 34) [listing 2 of 2 here] | 57.5 |  | 97.7 |  | 
13 | CN(C)[C@H]1C[C@H](c2c[nH]c3ccc(CC4COC(=O)N4)cc32)C1 (stereo in doubt; 31) [listing 1 of 2 here] | 170 |  | 562 |  | 
14 | CC1(C)NC(=O)N(CCc2ccc3[nH]cc([C@H]4C[C@H](N)C4)c3c2)C1=O | 501 | 2690 | 1120 |  | 
15 | CNS(=O)(=O)Cc1ccc2[nH]cc([C@H]3C[C@H](N(C)C)C3)c2c1 | 191 |  | 275 | 5.25 | 
16 | N[C@H]1C[C@H](c2c[nH]c3ccc(CC4COC(=O)N4)cc32)C1 (stereo in doubt; 24) |  |  |  | 5.8 | 
17 | Cc1noc(Cc2ccc3[nH]cc([C@H]4C[C@H](N(C)C)C4)c3c2)n1 | 933 | 7590 | 1510 |  | 

Row | Compound | IC50 [1] [nM] | Kb (Oryctolagus cuniculus [2]) [nM] | IC50 [3] [nM] | pA50 (Oryctolagus cuniculus [4]) | other results
18 | CN(C)[C@H]1C[C@H](c2c[nH]c3ccc(C(=O)NCc4ccccc4)cc32)C1 | 141 | 1260 | 316 |  | 
19 | CNS(=O)(=O)Cc1ccc2[nH]cc(C[C@H]3CCCN3C)c2c1 | 7.24 |  | 14.5 |  | ED50 (Cavia porcellus [5]): 0.1 µg/kg; pA50 (Oryctolagus cuniculus [6]): 6.33
20 | CNS(=O)(=O)Cc1ccc2[nH]cc(CCN(C)C)c2c1 |  |  |  |  | ED50 (Cavia porcellus [5]): 10 µg/kg; pA50 (Oryctolagus cuniculus [7]): 6.6; bioavailability [8]: 14%
21 | CN(C)[C@H]1C[C@H](c2c[nH]c3ccc(CC4COC(=O)N4)cc32)C1 (stereo in doubt; 1) [listing 2 of 2 here] | 15.8 |  | 112 |  | bioavailability [9]: 35%; IC50 [10]: 3550 nM; clearance [11]: 40 mL/min/kg; half-life [12]: 1.4 h; ED50 (Cavia porcellus [13]): ~0.01 µg/kg; bioavailability [8]: 41%; IC50 [14]: 363 nM; Vd [15]: 2.6 L/kg
22 | CN(C)[C@H]1C[C@H](c2c[nH]c3ccc(CCN4C(=O)c5ccccc5C4=O)cc32)C1 | 195 | 170 | 204 |  | 
23 | CN(C)CCc1c[nH]c2ccc(C[C@H]3COC(=O)N3)cc12 [ZOLMITRIPTAN] | 2.82 |  | 6.17 | 6.8 | ED50 (Cavia porcellus [5]): ~12 µg/kg; bioavailability [8]: 40%
24 | CN(C)[C@H]1C[C@H](c2c[nH]c3ccc(CC4COC(=O)N4)cc32)C1 (stereo in doubt; 31) [listing 2 of 2 here] |  |  |  | 4.95 | 
25 | CN(C)[C@H]1C[C@H](c2c[nH]c3ccc(CC(N)=O)cc32)C1 | 724 | 16600 | 1350 |  | 
26 | N[C@H]1C[C@H](c2c[nH]c3ccc(CC4COC(=O)N4)cc32)C1 (stereo in doubt; 23) [listing 2 of 2 here] | 3.63 |  | 18.2 |  | 
27 | CN(C)[C@H]1C[C@H](c2c[nH]c3ccc(CC(=O)NCc4ccccc4)cc32)C1 | 339 | 3890 | 263 |  | 
28 | CN(C)[C@H]1C[C@H](c2c[nH]c3ccc(Oc4ccccc4)cc32)C1 | 64.6 | 240 | 97.7 |  | 
29 | CN(C)[C@H]1C[C@H](c2c[nH]c3ccc(CCN4C(=O)NC(C)(C)C4=O)cc32)C1 | 1480 | 891 | 1200 |  | 
30 | CN(C)[C@H]1C[C@H](c2c[nH]c3ccc(CCN4C(=O)CNC4=O)cc32)C1 |  | 1910 |  |  | 
31 | Cc1noc(-c2ccc3[nH]cc([C@H]4C[C@H](N(C)C)C4)c3c2)n1 | 562 | 955 | 832 |  | 
32 | CN(C)[C@H]1C[C@H](c2c[nH]c3ccc(CC4COC(=O)N4)cc32)C1 (stereo in doubt; 35) [listing 2 of 2 here] | 100 |  | 162 |  | 
33 | CN1C(=O)OCC1Cc1ccc2[nH]cc([C@H]3C[C@H](N(C)C)C3)c2c1 (stereo in doubt; 30) [listing 2 of 2 here] | 100 |  | 204 |  | 
34 | Cc1nc(Cc2ccc3[nH]cc([C@H]4C[C@H](N(C)C)C4)c3c2)n[nH]1 | 2040 | 6610 | 3890 |  | 
